Calls of active or inactive are those of the source. No cut-off for these calls is given here.
Legend:
Mus musculus [1] = assay: Behavioral toxicity in po dosed albino Icem-CET (SPF Caw) mouse assessed as positional passivity by Irwin's test; format: organism-based; conditions: in vivo
Mus musculus [2] = assay: Behavioral toxicity in po dosed albino Icem-CET (SPF Caw) mouse assessed as reduction in locomotor activity by Irwin's test; format: organism-based; conditions: in vivo
Mus musculus [3] = assay: Behavioral toxicity in po dosed albino Icem-CET (SPF Caw) mouse assessed as tremors by Irwin's test; format: organism-based; conditions: in vivo
[4] = Behavioral toxicity in po dosed albino Icem-CET (SPF Caw) mouse measured up to 7 days by Irwin's test; format: organism-based; conditions: in vivo
Mus musculus [5] = assay: Behavioral toxicity in albino Icem-CET (SPF Caw) mouse assessed as clonic type convulsion at 25 to 800 mg/kg, po by Irwin's test; format: organism-based; design: dose 25-800 mg/kg, route oral; conditions: in vivo
Mus musculus [6] = assay: Behavioral toxicity in albino Icem-CET (SPF Caw) mouse assessed as positional passivity at 25 to 800 mg/kg, po by Irwin's test; format: organism-based; design: dose 25-800 mg/kg, route oral; conditions: in vivo
Mus musculus [7] = assay: Anticonvulsant activity in albino Icem-CET (SPF Caw) mouse assessed as inhibition of pentylenetetrazole-induced maximal extensor seizures at 100 mg/kg, po administered 30 mins prior challenge; format: functional, organism-based; design: dose 100 mg/kg
How it was run: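 Single-dose screen at 100 mg/kg by gavage in 0.5% Methocel in fasted male Icem-CET (SPF Caw) mice, 17-22 g. Dosing was 30 min before pentylenetetrazole 130 mg/kg ip, and prevention of maximal extensor seizures was scored.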

Mus musculus [8] = assay: Behavioral toxicity in albino Icem-CET (SPF Caw) mouse assessed as tremors at 25 to 800 mg/kg, po by Irwin's test; format: organism-based; design: dose 25-800 mg/kg, route oral; conditions: in vivo
Mus musculus [9] = assay: Behavioral toxicity in po dosed albino Icem-CET (SPF Caw) mouse assessed as excitement at 25 to 100 mg/kg, po measured up to 30 mins post dose by Irwin's test; format: organism-based; design: dose 25-100 mg/kg, route oral; conditions: in vivo, 0.5 h
Mus musculus [10] = assay: Anticonvulsant activity in po dosed albino Icem-CET (SPF Caw) mouse assessed as inhibition of pentylenetetrazole-induced maximal extensor seizures compound administered 30 mins prior challenge; format: functional
How it was run: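 Pentylenetetrazole antagonism in male Icem-CET (SPF Caw) mice, 17-22 g, fasted 9 h. Compound in 0.5% Methocel was given by gavage (0.2 ml/10 g) at 4-5 doses, 20 mice per dose, 30 min before pentylenetetrazole 130 mg/kg ip. Prevention of maximal extensor seizures was scored. ED50 was calculated by probit analysis, with fiducial limits at p = 0.05.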

Mus musculus [11] = assay: Toxicity in po dosed albino Icem-CET (SPF Caw) mouse assessed as impairment of pinna by Irwin's test; format: organism-based; conditions: in vivo
Mus musculus [12] = assay: Toxicity in po dosed albino Icem-CET (SPF Caw) mouse assessed as clonic type convulsion by Irwin's test; format: organism-based; conditions: in vivo
How it was run: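 Irwin test in fasted (9 h) male Icem-CET (SPF Caw) mice, 17-22 g. Oral gavage of a 0.5% Methocel suspension at screening doses of 25-800 mg/kg. Clonic-type convulsions were scored as the minimum effective dose.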

Mus musculus [13] = assay: Toxicity in po dosed albino Icem-CET (SPF Caw) mouse assessed as impairment of corneal reflexes by Irwin's test; format: organism-based, Cornea; conditions: in vivo
[14] = Toxicity in po dosed albino Icem-CET (SPF Caw) mouse assessed as mortality measured after 24 to 72 hrs; format: organism-based; conditions: in vivo

SMILES | ED50 (Mus musculus [1]) | ED50 (Mus musculus [2]) | ED50 (Mus musculus [3]) | LD50 at 168 h [4] | Activity (Mus musculus [5]) | Activity (Mus musculus [6]) | Activity (Mus musculus [7]) | Activity (Mus musculus [8]) | Activity (Mus musculus [9]) | ED50 (Mus musculus [10]) | Activity (Mus musculus [11]) | MED (Mus musculus [12]) | Activity (Mus musculus [13]) | LD50 [14]
C=CCNC(=O)/C(C)=C(\C)c1ccc(Cl)cc1 | 90 mg/kg | 70 mg/kg | 70 mg/kg | 300 mg/kg |  |  |  |  |  |  |  |  |  | 
C=CCNC(=O)/C(C)=C(/C)c1ccc(Br)cc1 |  | 400 mg/kg |  | 600 mg/kg | Non-toxic | Non-toxic | inactive | Non-toxic |  |  |  |  |  | 
C/C(C(=O)NC1CC1)=C(/C)c1ccc(C)cc1 | 300 mg/kg | 110 mg/kg | 150 mg/kg | > 800 mg/kg |  |  | inactive |  |  |  |  |  |  | 
COc1ccc(/C(C)=C(\C)C(=O)NC2CC2)cc1 | 300 mg/kg | 250 mg/kg | 250 mg/kg | > 800 mg/kg |  |  | inactive |  |  |  |  |  |  | 
CCC1(c2ccccc2)C(=O)N=C([O-])NC1=O.[Na+] (centres undefined) [PHENOBARBITAL SODIUM] | 180 mg/kg | 180 mg/kg | 110 mg/kg | 290 mg/kg |  |  |  |  | Toxic |  |  |  |  | 
C#CCNC(=O)/C(C)=C(\C)c1cc(OC)c(OC)c(OC)c1 | 300 mg/kg | 160 mg/kg | 150 mg/kg | 500 mg/kg |  |  |  |  |  | 53.1 mg/kg |  |  |  | 
C#CCNC(=O)/C(C)=C(\C)c1ccccc1 | 400 mg/kg | 150 mg/kg | 150 mg/kg | 300 mg/kg |  |  |  |  |  | 45.3 mg/kg |  |  |  | 
C=CCNC(=O)/C(C)=C(/C)c1ccc(F)cc1 | 300 mg/kg | 270 mg/kg | 250 mg/kg | 400 mg/kg |  |  | inactive |  |  |  | Toxic | 800 mg/kg | Toxic | 
C#CCNC(=O)/C(C)=C(\C)c1ccc(F)cc1 | 200 mg/kg | 100 mg/kg | 100 mg/kg | 240 mg/kg |  |  |  |  |  | 22.8 mg/kg | Toxic |  | Toxic | 
C=CCNC(=O)/C(C)=C(/C)c1ccc(OC)cc1 |  | 280 mg/kg | 400 mg/kg | 400 mg/kg |  | Non-toxic | inactive |  |  |  |  | 400 mg/kg |  | 
C/C(C(=O)NC1CC1)=C(/C)c1ccc(Cl)cc1 | > 800 mg/kg | 350 mg/kg | 150 mg/kg | 300 mg/kg |  |  |  |  |  |  |  |  |  | 
C=CCNC(=O)/C(C)=C(\C)c1ccc(F)cc1 | 150 mg/kg | 70 mg/kg | 130 mg/kg | 400 mg/kg |  |  |  |  |  | 40.2 mg/kg | Toxic |  | Toxic | 
COc1cc(/C(C)=C(\C)C(=O)NC2CC2)cc(OC)c1OC | > 800 mg/kg | 320 mg/kg | > 800 mg/kg | > 800 mg/kg |  |  | inactive |  |  |  |  |  |  | 
C#CCNC(=O)/C(C)=C(\C)c1ccc(OC)cc1 | 400 mg/kg | 150 mg/kg | 150 mg/kg | > 800 mg/kg |  |  |  |  |  | 112 mg/kg |  |  |  | 
COc1ccc(/C(C)=C(/C)C(=O)NC2CC2)cc1 |  | 300 mg/kg | 300 mg/kg | 450 mg/kg |  | Non-toxic | inactive |  |  |  |  | 400 mg/kg |  | 
C/C(C(=O)NC1CC1)=C(/C)c1ccc(Br)cc1 | 600 mg/kg | 100 mg/kg | 130 mg/kg |  |  |  |  |  |  | 8.2 mg/kg |  |  |  | 200 mg/kg
C=CCNC(=O)/C(C)=C(/C)c1ccccc1 |  | 550 mg/kg | 400 mg/kg | 600 mg/kg |  | Non-toxic | inactive |  |  |  |  | 400 mg/kg |  | 
